In ChEMBL document CHEMBL4680108, “Ancistrolikokine E, a 5,8'-Coupled Naphthylisoquinoline Alkaloid, Eliminates the Tolerance of Cancer Cells to Nutrition Starvation by Inhibition of the Akt/mTOR/Autophagy Signaling Pathway” (2018):

Key:
PANC-1 [1] = experiment: Inhibition of autophagy in human PANC-1 cells cultured in nutrient-deprived medium assessed as inhibition of LC3-2 expression at […] after 6 hrs by Western blot analysis relative to control; format: functional
PANC-1 [2] = experiment: Anti-austerity activity against nutrient-deprived human PANC-1 cells assessed as cell death incubated for 24 hrs by WST-8 assay; format: functional
In short: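 Human PANC-1 pancreatic cancer cells tested in parallel in nutrient-deprived medium (NDM) and in nutrient-rich DMEM. PC50 is the concentration that kills 50% of cells in NDM without toxicity in DMEM.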

In the case of `Cn1cnc(N)c2ncnc1-2` [3-METHYLADENINE], the “fold change (FC)” value (PANC-1 [1]) is reported as 2.

`COc1cc(C[C@H]2C(=O)OC[C@@H]2Cc2ccc(OC)c(OC)c2)ccc1O` [ARCTIGENIN] was tested, and the PC50 (PANC-1 [2]) was 0.83 µM.
